Data on eleven compounds can be found in ChEMBL document CHEMBL1811870, “Synthesis, gp120 binding and anti-HIV activity of fatty acid esters of 1,1-linked disaccharides” (Bioorg Med Chem, 2011).

The test system of series [1] is Human immunodeficiency virus. The series can be described thus: Antiviral activity against HIV NL-Lai infected in human TZM-bl cells assessed as inhibition of viral infection at 100 uM treated before viral infection measured after 24 hrs by luciferase assay. The format is functional, organism-based. The essentials:
(§1)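 TZM-bl cells infected with NL-Lai (X4) virus. Compounds at 100 μM were given either before infection or 4 h after infection. In the post-infection arm, unbound virus was washed off with PBS and fresh medium containing compound was added. T20 and AMD3100 controls were used at 2 μM. Luciferase was read 24 h later. Mean ± SD of triplicates.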

Series [2] has as its system Human immunodeficiency virus. Briefly: Antiviral activity against HIV NL-Lai infected in human TZM-bl cells assessed as inhibition of viral infection after 24 hrs by luciferase assay. The format is functional, organism-based. To be noted: Human immunodeficiency virus 1, NL-Lai. The essentials:
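TZM-bl cells (2×10^4/well) adhered overnight, then infected with X4 NL-Lai virus (from 293T transfection, titered on TZM-bl) with 20 μg/mL DEAE dextran and serial dilutions of compound. Luciferase read 24 h post infection and normalized to virus-only wells. IC50 taken from curve fit of data pooled from at least three independent experiments.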

In series [3] the test system is Human immunodeficiency virus 1. Briefly: Binding affinity to HIV1 3B R15K V3 loop of gp-120 using monomolecular film after 2 to 3 hrs by microtensiometer analysis. The method, boiled down: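 Glycolipid monolayers spread from hexane-chloroform-ethanol onto a pure water subphase at various initial surface pressures, with 5 min allowed for solvent evaporation, at 20°C ± 1°C. Critical pressure of insertion extrapolated to zero Δπ; surface pressure accuracy ± 0.25 mN/m.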

The nature of series [4]: Critical micelle concentration of the compound. Format: physicochemical. The essentials: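 Glycolipid stocks in hexane:chloroform:ethanol (11:5:4) were injected 1:1000 into water, with surface tension recorded continuously on a microtensiometer. CMC was taken as the concentration above which surface tension no longer fell. Measured in triplicate.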
Series [5] is described as follows: Cytotoxicity against human TZM-bl cells up to 200 uM after 24 hrs by MTS assay. Format: cell-based. The method, boiled down: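 TZM-bl cells were seeded and left overnight, then exposed to serial dilutions starting at 200 μM for 24 h. MTS dye reduction was read as OD at 490 nm and normalized to cells in medium only.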
Series [6] relates to Human immunodeficiency virus. Briefly: Antiviral activity against HIV NL-Lai infected in human TZM-bl cells assessed as inhibition of viral infection at 100 uM treated 4 hrs after viral infection measured after 24 hrs by luciferase assay. Format: functional, organism-based. The essentials:
as §1

Active and inactive are the calls of the source. No cut-off for these calls is given here.

On to `CCCCCCCCCCCCCCCC(=O)OC[C@H]1O[C@H](O[C@@H]2O[C@H](CO)[C@@H](O)[C@H](O)[C@H]2O)[C@@H](O)[C@@H](O)[C@@H]1O`, for which the inhibition entry in series [1] is “Active”. Also, in series [2], the IC50 – broadly, the midpoint of a concentration-inhibition curve – is 52.5 µM. In series [3], this compound returned a CPI of 18 mN/meter. The compound also displayed a CMC in series [4] of 10 µM. Also, the Activity entry in series [5] is recorded as “Non-toxic”. Besides, in series [6], the inhibition result is “inactive”.

For the compound `CCCCCCCCCCCCCCCC(=O)OC[C@H]1O[C@H](OC)[C@@H](O)[C@@H](O)[C@@H]1OC(=O)CCCCCCCCCCCCCCC`, the IC50 in series [2] is greater than 100 µM. Also, the CPI in series [3] worked out at 18 mN/meter. The Activity entry in series [5] is on record as “Non-toxic”.

For the compound `CCCCCCCCCCCCCCCC(=O)OC[C@H]1O[C@H](O[C@@H]2O[C@H](CO)[C@H](O)[C@H](O)[C@H]2O)[C@@H](O)[C@@H](O)[C@@H]1O`, the IC50 in series [2] is greater than 100 µM. The compound further registered a CPI in series [3] of 18 mN/meter. Moreover, the CMC in series [4] is 9.8 µM. Moreover, the Activity result in series [5] is listed as “Non-toxic”.

As for `CCCCCCCCCCCCCCCC(=O)OC[C@H]1O[C@H](O[C@@H]2O[C@H](CO)[C@H](O)[C@H](O)[C@H]2O)[C@@H](O)[C@@H](O)[C@@H]1OC(=O)CCCCCCCCCCCCCCC`, the IC50 in series [2] was greater than 100 µM. In series [3], this compound displayed a CPI of 18 mN/meter. In series [5], the Activity entry is “Non-toxic”.

As for `CCCCCCCCCCCC(=O)OCC(O)CO` (centres undefined) [GLYCEROL MONOLAURATE], the IC50 in series [2] was greater than 100 µM.

With `c1cc(CN2CCCNCCNCCCNCC2)ccc1CN1CCCNCCNCCCNCC1`, in series [1], the inhibition entry was “Active”. Moreover, in series [6], the inhibition result is “inactive”.

On to `CCCCCCCCCCCCCCCCO[C@@H]1O[C@H](CO)C(O)[C@H](O)[C@H]1O` (single isomer, unassigned), for which the inhibition result in series [1] was “Active”. Moreover, the IC50 in series [2] worked out at 43.5 µM. Besides, the Activity entry in series [5] is recorded as “Non-toxic”. For the same compound, in series [6], the inhibition entry was “inactive”.

As to `CCCCCCCCCCCCC/C=C/[C@@H](O)[C@H](CO[C@@H]1O[C@H](CO)[C@H](O)[C@H](O)[C@H]1O)NC(=O)C(O)CCCCCCCCCCCCCCCCCCCCCC` (some centres undefined), in series [3], the CPI came out at 22 mN/meter. The Activity result in series [5] is recorded as “Non-toxic”.

As for `CCCCCCCCCCCCCCCC(=O)O[C@@H]1[C@H](O)[C@@H](O[C@@H]2O[C@H](CO)[C@H](O)[C@H](O)[C@H]2O)O[C@H](CO)[C@H]1O`, in series [1], the inhibition entry is “Active”. For the same compound, the half-maximal inhibitory concentration (IC50) in series [2] is 76 µM. Also, the CPI in series [3] was found to be 18 mN/meter. For the same compound, the CMC in series [4] was 12 µM. Also, the Activity result in series [5] is on record as “Non-toxic”. Also, in series [6], the inhibition result was “inactive”.

For the compound `CCCCCCCCCCCCCCCC(=O)OC[C@H]1O[C@H](OC)[C@@H](O)[C@@H](O)[C@@H]1O`, the IC50 in series [2] is greater than 100 µM. In series [3], this compound had a CPI of 18 mN/meter. Besides, the CMC in series [4] came to 13 µM. Also, the Activity entry in series [5] is “Non-toxic”.

For `CCCCCCCCCCCCCCCC(=O)OC[C@H]1O[C@H](O[C@H]2O[C@H](CO)[C@H](O)[C@H](O)[C@H]2O)[C@@H](O)[C@@H](O)[C@@H]1O`, in series [1], the inhibition entry is “Active”. Also, the IC50 in series [2] turned out to be 48.4 µM. Besides, in series [5], the Activity entry is on record as “Non-toxic”. In addition, in series [6], the inhibition entry is “inactive”.
